# PfGluPho inh: PfG6PD (Plasmodium falciparum) enzyme inhibition; inhibition, % at 20 µM; 0.78% of 350,000 active; PfGluPho enzyme, NADPH resazurin-diaphorase fluorescence; AID 504690;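 active = inhibition reaching at least a set limit at 20 µM in the primary screen, cut at about 59% in these data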;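 also: 0% = DMSO wells with substrate and 100% = DMSO wells lacking glucose-6-phosphate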
# HKDC1 inh: inhibitors of human hexokinase HKDC1; Q2TB90; recombinant HKDC1, G6PDH/diaphorase resazurin coupled fluorescence; inhibition, % at 20 µM; 0.16% of 340,000 active;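 active = inhibition above about 35% when tested at 20 µM, limit read from the data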;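 also: plate controls were DMSO wells with enzyme for no effect and DMSO wells lacking enzyme for full effect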
# Target sequence (Q2TB90 whole entry, looked up): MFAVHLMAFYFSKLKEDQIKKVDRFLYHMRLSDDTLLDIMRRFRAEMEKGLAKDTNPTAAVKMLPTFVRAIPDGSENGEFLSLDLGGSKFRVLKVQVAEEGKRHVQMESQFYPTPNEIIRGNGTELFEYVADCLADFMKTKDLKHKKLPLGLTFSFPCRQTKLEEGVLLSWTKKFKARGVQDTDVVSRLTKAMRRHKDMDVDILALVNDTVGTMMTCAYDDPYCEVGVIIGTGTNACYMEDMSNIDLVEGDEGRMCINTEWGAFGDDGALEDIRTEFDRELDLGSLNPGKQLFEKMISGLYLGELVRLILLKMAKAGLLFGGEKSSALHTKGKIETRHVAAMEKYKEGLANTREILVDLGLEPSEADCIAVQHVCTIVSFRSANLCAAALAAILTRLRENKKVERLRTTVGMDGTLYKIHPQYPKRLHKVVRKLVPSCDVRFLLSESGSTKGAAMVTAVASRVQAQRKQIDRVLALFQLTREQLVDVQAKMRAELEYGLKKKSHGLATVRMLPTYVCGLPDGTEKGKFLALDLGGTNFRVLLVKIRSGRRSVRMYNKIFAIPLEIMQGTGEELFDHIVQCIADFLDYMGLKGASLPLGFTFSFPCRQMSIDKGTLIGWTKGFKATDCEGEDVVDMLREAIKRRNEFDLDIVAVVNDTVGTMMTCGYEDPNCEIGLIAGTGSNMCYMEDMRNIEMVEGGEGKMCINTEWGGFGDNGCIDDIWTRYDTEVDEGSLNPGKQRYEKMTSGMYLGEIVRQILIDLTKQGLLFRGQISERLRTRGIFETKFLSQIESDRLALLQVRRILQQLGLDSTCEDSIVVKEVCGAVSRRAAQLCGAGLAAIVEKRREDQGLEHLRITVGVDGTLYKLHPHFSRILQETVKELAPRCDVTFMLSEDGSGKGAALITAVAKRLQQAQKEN
#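 test system = in-house recombinant HK5 (HKDC1) enzyme | amount = HKDC1 at 5 µg/mL | control set = DMSO-enzyme wells negative, buffer-substituted wells positive | compound = one dose of 20 µM, 1% DMSO | schedule = reaction time 90 min, room temperature, protected from light | technique = resorufin fluorescence at 613 nm | reagent = glucose with 1 mM ATP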
# Diaph inh CS: diaphorase inhibition or chemical oxidation counter-screen; inhibition, % at 20 µM; 0.69% of 190,000 active; diaphorase resazurin-to-resorufin fluorescence, NADH, 16 min; bacterial (C. kluyveri) enzyme, not human;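 active = primary screen inhibition at 20 µM above a set limit, cut at about 50% in these data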;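 also: plate controls were DMSO with full reaction for no effect and wells lacking NADH for full effect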
#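 Assay system – diaphorase enzyme from Clostridium kluyveri · Amount – diaphorase 0.14 U/mL (working solution) · Times – reaction incubation of 16 min at room temperature · Controls – No-NADH positive control and DMSO neutral control · Signal – resorufin fluorescence 544/590 nm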
# Diaph act CS: activates diaphorase or chemically reduces, flagging diaphorase assay artifacts | Diaphorase/resazurin coupled assay, resorufin fluorescence, 16 min; hits give high values; 1 = vehicle wells, 0 = NADH-free wells | 0.005% of 190,000 active | AID 1229 | activation factor at 20 µM;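 active = diaphorase activity raised at least twofold by the compound at 20 µM; inactive = activation factor below 2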
#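 Measured by – red resorufin fluorescence at 544/590 nm excitation/emission · Test system – Clostridium kluyveri diaphorase, purified enzyme · Incubation – reaction time 16 min, room temperature · Buffer or medium – 50 mM HEPES pH 7.4 with 4.542 mM MgCl2, 0.005% Tween 20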
# G6PDH CS: L. mesenteroides G6PDH inhibition counter-screen; Purified L. mesenteroides G6PDH, diaphorase/resazurin coupled fluorescence, 45 min; inhibition, % at 5 µM; 0.12% of 200,000 active; AID 1020; in the data active = inhibition above about 50%
# * = called active by the depositor; . = not tested or not shown. Hits are enriched below; roughly 1.2% of the tested compounds scored in any of these assays.
SMILES,PfGluPho inh,HKDC1 inh,Diaph inh CS,Diaph act CS,G6PDH CS
CCS(=O)(=O)c1nc(S(=O)(=O)c2ccc(C)cc2)c(N2CCC(C)CC2)s1,-10,-1,.,.,.
CCOc1c([N+](=O)[O-])cc2c(C)c(C(=O)N3CCN(C)CC3)oc2c1OCC,10,9,.,.,.
CC#CC(=O)NCC1(N(C)Cc2ccccc2)Cc2ccccc2C1,10,-1,.,.,.
CCOC(=O)C1CC(c2ccccc2)=NNC1=O (stereo unspecified),7,-13,4,1,5
COc1cccc(N2CCN(C(=O)CCCCCNc3nc(=S)[nH]c4ccccc34)CC2)c1,18,1,25,0.7,-4
Cc1cccc(CSc2nc3c(c(-c4cccs4)c2C#N)CN(C)CC3)c1,8,-3,58*,0.4,0
CC(C)(O)CN(C(=O)c1ccc([N+](=O)[O-])cc1)C1CCCC1,15,0,.,.,.
COc1ccc(NC(=O)Cn2cccc2)c(OC)c1,-12,-10,74*,0.3,3
O=C1c2ccccc2C(=O)c2c1ccc(O)c2O,-13,11,.,.,.
COc1cc2c(cc1OC)C1=C(C#N)CC/C(=N\S(=O)(=O)c3cccc(Cl)c3)N1CC2,-5,-2,61*,0.4,0
COc1cc(SC)ccc1C(=O)OCC(=O)N1CCCC1,10,-4,.,.,.
CS(=O)(=O)Nc1ccccc1C(=O)O,-6,2,6,0.9,7
OC(CN1CCOCC1)Cn1c2c(c3ccccc31)CCCC2 (stereo unspecified),-2,10,.,.,.
Cc1ccc(NC(=O)NCCN2CCCCC2)cc1Cl,-9,2,.,.,.
O=C(Cc1ccccc1)NC(Nc1cccc2ccccc12)C(Cl)(Cl)Cl (stereo unspecified),9,3,69*,0.3,4
COc1ccc(/C=N\NC(=O)c2cc(O)c(O)c(O)c2)cc1CN1CCN(c2ccc(F)cc2)CC1,39,4,63*,0.4,-20
COc1ccc(Nc2cc(NCCCO)c([N+](=O)[O-])c3nonc23)cc1,-1,11,.,.,.
COc1ccc(C(=O)Nc2cnn(Cc3c(F)cccc3Cl)c2)cc1OC,19,-22,.,.,.
Oc1c(Cl)cc(CN2CCOCC2)c2cccnc12,15,4,.,.,.
COC(=O)CCSc1cc(NCCOC(C)=O)c([N+](=O)[O-])c2nonc12,-3,21,25,0.8,16
CCN(CC)c1ccc(N=Cc2ccccc2[N+](=O)[O-])cc1,56,2,38,0.6,4
C#CCOCCOCCOCCNc1nc(N2CCOCC2)nc(N2CCN(C(=O)[C@H](Cc3ccc(O)cc3)n3cc([C@@H](N)C(C)CC)nn3)CC2)n1 (stereo partly specified),-10,0,79*,0.2,9
CCCCn1c(N)c(N(CCOC)C(=O)COC(=O)CNC(=O)c2ccc(Cl)c(Cl)c2)c(=O)[nH]c1=O,-7,0,.,.,.
O=C(CN1CCCCC1)Nc1ccc(S(=O)(=O)N2CCCCCC2)cc1,-1,5,10,0.9,-1
CCC(=O)Nc1nc2ccccc2n1Cc1ccc(Cl)cc1,-13,-20,-9,1.1,-2
SMILES,PfGluPho inh,HKDC1 inh,Diaph inh CS,Diaph act CS,G6PDH CS
CC(C)=CCc1c(O)ccc2c1OC(c1ccc(O)c(O)c1)CC2=O (stereo unspecified),-1,4,62*,0.4,28
Nc1cc(=O)[nH]c(SCC(=O)Nc2ccccc2Sc2ccc(Cl)cc2)n1,50,8,14,0.9,0
CC1CCc2c(sc(NC(=O)Cn3nc(C(F)(F)F)c4c3CCCCC4)c2C#N)C1 (stereo unspecified),28,-9,-15,1.2,-8
CCN1CCN(c2ccc(N3CCN(C(=O)c4ccc(Br)o4)CC3)nn2)CC1,-10,-2,.,.,.
COc1cccc(CNc2ccc(N3CCCCC3)cc2)c1OC,52,10,60*,0.4,13
O=[N+]([O-])c1cc(CN2CCOCC2)c2cccnc2c1O,26,1,45,0.5,55*
Nc1nc(NC(=O)CCC(=O)O)nn1-c1ccccc1,-6,1,.,.,.
O=C(CSc1nc(-c2ccccc2)nc2c1Cc1ccccc1O2)Nc1ccc(C(=O)O)cc1,-36,32,42,0.6,-1
Cc1ccc(C2C(C#N)=C(N)Oc3c2sc2ccccc32)o1 (stereo unspecified),.,.,55*,0.4,32
Cc1cc(=O)[nH]c(SCc2nnc(-c3ccccc3)o2)n1,-6,-4,0,1,-2
O=C(O)c1ccc(/C=N/NC(=O)c2cc(-c3ccc4c5c(cccc35)CC4)n[nH]2)cc1,2,13,68*,0.3,2
O=c1c2oc3ccccc3c2[nH]c(=S)n1-c1ccccc1,18,11,66*,0.3,-35
CC(=O)N1CCC2(CC1)C/C(=N\NC(=S)Nc1ccc(C)cc1)c1cc(O)ccc1O2,35,5,54*,0.5,1
COc1ccc(-n2sc3ccc(F)cc3c2=O)cc1,112*,5,.,.,.
O=[N+]([O-])c1cc(CN2CCN(c3ccccc3)CC2)c(O)c2ncccc12,2,17,10,0.9,62*
CCC1=NN2C(=N)/C(=C\c3ccc(SCc4ccco4)o3)C(=O)N=C2S1,21,14,56*,0.4,1
NC1=NC(=Nc2ccc(Cl)cc2)c2ccccc21,6,5,4,1,6
COc1ccc(-c2csc(NC(=O)c3cc(C)oc3C)n2)cc1OC,24,3,.,.,.
O=C(CCCCCNc1nc(=S)[nH]c2ccccc12)N1CCN(c2ccccn2)CC1,.,.,52*,0.5,2
O=[N+]([O-])c1c(NCCCO)cc(Sc2ccc(Cl)cc2)c2nonc12,22,14,54*,0.5,11
NC(=S)n1[nH]c(-c2ccc([N+](=O)[O-])cc2)c(N=Nc2cccc(Cl)c2)c1=O,-44,-7,51*,0.5,2
CCOC(=O)Nc1ccc(C)cc1NC(=O)OCC,0,-6,9,0.9,5
CSc1nc(-c2ccco2)nn1S(=O)(=O)c1ccc(C)cc1,14,0,58*,0.4,2
COc1cccc(N2CCN(C(=O)CCNS(=O)(=O)c3ccc(F)c(F)c3)CC2)c1,-1,-3,.,.,.
Nc1[nH]nc2ncc3cc4ccccc4nc3c12,-5,13,55*,0.5,27
COc1ccc(CCNC(=O)c2ccc3nc(-c4ccco4)c(-c4ccco4)nc3c2)cc1OC,62*,27,66*,0.3,16
COc1ccccc1N(CC(=O)NC(C)(C)C)C(=O)CCC(=O)Nc1nccs1,9,-7,.,.,.
COc1ccccc1NC(=O)Cc1nnc(SCC(=O)c2ccccc2)n1C,8,4,.,.,.

# Screens as filed in PubChem BioAssay.
